Assay results: ChEMBL document CHEMBL5500386, “Design, synthesis and bioactivity evaluation of 4-hydroxycoumarin derivatives as potential anti-inflammatory agents against acute lung injury and colitis” (Eur J Med Chem, 2024)
Activity calls are given as the source filed them. The calls are words filed in the database; no cut-off is given here.

How the values were obtained:
[1] = Acute toxicity in male ICR mouse assessed as histopathological changes in liver at 500 to 1000 mg/kg, po administered daily for 10 days by H and E staining based analysis; format: organism-based; settings: in vivo, 240 h, dose 500-1000 mg/kg, time 10 day
Summary of the method: (§1)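 Male ICR mice (8 weeks, 30 g ± 2 g), acclimatised 1 week, randomised into 1000 mg/kg, 500 mg/kg and untreated control groups (n = 24 total). Dosed by daily gavage, compound dissolved in 0.5 % DMSO then added to normal saline. Body weight and behaviour recorded daily. Euthanised after 10 days; heart, liver, spleen, lung and kidney examined by H&E staining.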

J774.A1 [2] = assay: Antiinflammatory activity in LPS-induced mouse J774.a1 cells assessed as inhibition of IL-6 production by measuring fold change at 10 uM pretreated for 2 hrs followed by LPS stimulation and measured after 30 mins by ELISA relative to 4-hydroxycoumarin; format: functional; settings: time 2.5 hrs
J774.A1 [3] = assay: Inhibition of LPS-induced NF-kappaB activation in mouse J774.A1 cells assessed as reduction in p65 phosphorylation at 5 to 20 uM pretreated for 2 hrs followed by LPS stimulation and measured after 30 mins by Western blot analysis; format: cell-based; settings: dose 5-20 µM, time 2.5 hrs
Summary of the method: (§2)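 J774A.1 macrophages pretreated with 20, 10 or 5 μM for 2 h, then LPS 0.5 μg/mL for 30 min. RIPA lysates quantified by Bradford. 40 μg run on 12.5 % SDS-PAGE and transferred to PVDF. Blocked 1.5 h in BSA, primary antibody overnight at 4 °C, secondary 2 h at room temperature, detected by ECL.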

[4] = AUC (0 to t) in male Sprague-Dawley rat at 10 mg/kg, po measured upto 24 hrs by triple quadrupole mass spectrometric analysis; format: ADME, organism-based; settings: in vivo
Summary of the method: (§3)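 Male SD rats (8 weeks, 200 g ± 20 g), n = 3 per route. Oral: 10 mg/kg by gavage in 0.05 % DMSO/normal saline, tail-vein blood at 13 times from 10 min to 24 h. IV: 1 mg/kg tail vein in 5 % DMSO/30 % PEG400/65 % saline, 14 samples from 5 min to 24 h. Heparinised plasma precipitated with acetonitrile containing internal standard. Non-compartmental analysis on mean concentrations.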

[5] = Acute toxicity in male ICR mouse assessed as histopathological changes in heart at 500 to 1000 mg/kg, po administered daily for 10 days by H and E staining based analysis; format: organism-based; settings: in vivo, 240 h, dose 500-1000 mg/kg, time 10 day; summary of the method: as §1
[6] = Acute toxicity in male ICR mouse assessed as histopathological changes in lung at 500 to 1000 mg/kg, po administered daily for 10 days by H and E staining based analysis; format: organism-based; settings: in vivo, 240 h, dose 500-1000 mg/kg, time 10 day; summary of the method: as §1
[7] = biological target: T1, Inhibitor of nuclear factor kappa-B kinase subunit beta (Homo sapiens) (UniProt O14920); assay: Inhibition of IKKbeta (unknown origin) at 10 uM relative to control
T1 sequence (whole entry): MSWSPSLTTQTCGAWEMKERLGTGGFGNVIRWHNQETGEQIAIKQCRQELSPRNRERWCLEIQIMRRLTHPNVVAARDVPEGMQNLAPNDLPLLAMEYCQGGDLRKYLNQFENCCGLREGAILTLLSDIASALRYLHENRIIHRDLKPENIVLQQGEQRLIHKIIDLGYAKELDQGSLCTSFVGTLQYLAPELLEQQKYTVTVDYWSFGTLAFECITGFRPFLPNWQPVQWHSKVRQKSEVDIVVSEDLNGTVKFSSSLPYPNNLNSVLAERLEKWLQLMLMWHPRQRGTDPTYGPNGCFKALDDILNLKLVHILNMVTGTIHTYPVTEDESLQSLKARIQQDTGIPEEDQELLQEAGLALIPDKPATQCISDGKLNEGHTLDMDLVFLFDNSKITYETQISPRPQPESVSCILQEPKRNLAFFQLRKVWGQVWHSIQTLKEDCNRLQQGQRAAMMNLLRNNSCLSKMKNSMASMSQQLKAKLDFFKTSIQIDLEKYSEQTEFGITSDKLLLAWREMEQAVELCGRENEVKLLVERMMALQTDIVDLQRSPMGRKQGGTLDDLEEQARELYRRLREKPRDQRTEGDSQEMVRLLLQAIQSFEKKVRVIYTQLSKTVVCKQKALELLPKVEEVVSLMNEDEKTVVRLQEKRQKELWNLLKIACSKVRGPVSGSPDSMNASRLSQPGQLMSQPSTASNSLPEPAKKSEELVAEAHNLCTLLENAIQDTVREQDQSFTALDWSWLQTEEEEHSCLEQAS

[8] = Half life in male Sprague-Dawley rat at 10 mg/kg, po measured upto 24 hrs by triple quadrupole mass spectrometric analysis; format: ADME, organism-based; settings: in vivo; summary of the method: as §3
Mus musculus [9] = assay: Protection against LPS-induced C57BL/6 mouse model of acute lung injury assessed as reduction in inflammatory cell infiltration in lung at 20 mg/kg, po administered 3 times for every 12 hrs followed by LPS stimulation at 5 mg/kg and measured after 6 hrs by immunohistochemical staining based analysis; format: functional, organism-based; settings: time 30.0 hrs
Summary of the method: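 LPS-induced ALI in C57BL/6 mice: 20 mg/kg orally three times at 12 h intervals, then intratracheal LPS 5 mg/kg, lungs taken at 6 h. F4/80 IHC: xylene deparaffinisation, citrate pH 6 retrieval for 25 min, primary antibody at 4 °C for 12 h, secondary 1:2000, DAB and hematoxylin. Viewed at ×20.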

[10] = Oral bioavailability in male Sprague-Dawley rat at 10 mg/kg measured upto 24 hrs by triple quadrupole mass spectrometric analysis; format: ADME, organism-based; settings: in vivo; summary of the method: as §3
Mus musculus [11] = assay: Protection against LPS-induced C57BL/6 mouse model of acute lung injury assessed as reduction in destruction of the alveolar cell structure at 20 mg/kg, po administered 3 times for every 12 hrs followed by LPS stimulation at 5 mg/kg and measured after 6 hrs by H and E staining based analysis; format: functional, organism-based; settings: time 30.0 hrs
Summary of the method: (§4)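 LPS-induced ALI in C57BL/6 mice: 20 mg/kg orally three times at 12 h intervals, then intratracheal LPS 5 mg/kg, killed at 6 h. Lungs paraffin-embedded, cut into 5 μm sections and H&E stained. Viewed at ×20.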

[12] = Tmax in male Sprague-Dawley rat at 10 mg/kg, po measured upto 24 hrs by triple quadrupole mass spectrometric analysis; format: ADME, organism-based; settings: in vivo; summary of the method: as §3
J774.A1 [13] = assay: Inhibition of LPS-induced MAPK activation in mouse J774.A1 cells assessed as reduction in p38 phosphorylation at 5 to 20 uM pretreated for 2 hrs followed by LPS stimulation and measured after 30 mins by Western blot analysis; format: cell-based; settings: dose 5-20 µM, time 2.5 hrs; summary of the method: as §2
Mus musculus [14] = assay: Protection against LPS-induced C57BL/6 mouse model of acute lung injury assessed as reduction in inflammatory cell infiltration in lung at 20 mg/kg, po administered 3 times for every 12 hrs followed by LPS stimulation at 5 mg/kg and measured after 6 hrs by H and E staining based analysis; format: functional, organism-based; settings: time 30.0 hrs; summary of the method: as §4
Mus musculus [15] = assay: Antiinflammatory activity in DSS-induced male C57BL/6 mouse model of inflammatory bowel disease assessed as decrease in disease index at 20 mg/kg, IG administered with compound and DSS for 7 days followed by DSS replacement with distilled water for 3 days; format: functional, organism-based; settings: time 10.0 day

## CC(=O)N1CCN(CCOc2cc(=O)oc3ccccc23)CC1
[1]
  Activity: Non-Toxic
J774.A1 [2]
  fold change (FC): 3
J774.A1 [3]
  inhibition: inactive
[4]
  AUC(0-t) at 24 h: 2670 ng·h/mL
[5]
  Activity: Non-Toxic
[6]
  Activity: Non-Toxic
[7]
  inhibition: -9.11%
[8]
  half-life: 2.36 h
Mus musculus [9]
  Activity: Active
[10]
  bioavailability: 28.7%
Mus musculus [11]
  Activity: Active
[12]
  Tmax: 0.67 h
J774.A1 [13]
  inhibition: Active
Mus musculus [14]
  Activity: Active
Mus musculus [15]
  Activity: Active
